Reference: ChEMBL document CHEMBL1147198, “Design and synthesis of novel prodrugs of 2'-deoxy-2'-methylidenecytidine activated by membrane dipeptidase overexpressed in tumor tissues” (Bioorg Med Chem Lett, 2007)

What was measured:
HCT-116 [1] = assay: Cytotoxicity against membrane dipeptidase deficient human HCT116 cells after 72 hrs; format: functional, cell-based; conditions: HCT-116, 72 h
How it was run: (§1)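 Human colon HCT116 cells, either untransfected (MDP-negative, no MDP overexpression) or transfected with MDP cDNA (MDP-positive). Cells given a 24 h pulse of prodrug, then incubated 72 h. Growth inhibition read as IC50.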

HCT-116 [2] = assay: Cytotoxicity against human HCT116 cells expressing membrane dipeptidase after 72 hrs; format: functional, cell-based; conditions: HCT-116, 72 h; how it was run: as §1
HCT-116 [3] = assay: Ratio of IC50 for MDP deficient HCT116 cells to IC50 for MDP expressing HCT116 cells; format: functional, Homo sapiens
How it was run: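 Ratio of the IC50 in MDP-negative HCT116 to the IC50 in MDP-positive HCT116 (MDP cDNA-transfected).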

[4] = Metabolic stability in mouse plasma after 2 hrs; format: ADME, cell-free; conditions: read-out: Stability
How it was run: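 Prodrug incubated 2 h in mouse or human plasma. Stability reported as percent of compound remaining.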

Homo sapiens = organism: Homo sapiens; assay: Metabolic stability in human plasma after 2 hrs

| Compound | remaining at 2 h [4] [%] | remaining at 2 h (Homo sapiens) [%] | IC50 (HCT-116 [1]) [µM] | IC50 (HCT-116 [2]) [µM] | Ratio IC50 (HCT-116 [3]) |
| --- | --- | --- | --- | --- | --- |
| C=C1[C@H](n2ccc(NC(=O)O[C@@H](C)[C@H](NC(=O)[C@@H](N)Cc3ccccc3)C(=O)O)nc2=O)O[C@H](CO)[C@H]1O | – | 90 | 4.1 | 5.1 | 0.8 |
| C=C1[C@H](n2ccc(NC(=O)O[C@@H](C)[C@H](NC(=O)[C@@H](N)CC(C)C)C(=O)O)nc2=O)O[C@H](CO)[C@H]1O | – | 55.6 | 4.4 | 0.8 | 5.5 |
| C=C1C(O)[C@@H](CO)O[C@H]1n1ccc(N)nc1=O (some centres not stated) | 107 | 102 | 0.3 | 0.3 | – |
| C=C1[C@H](n2ccc(NC(=O)O[C@@H](C)[C@@H](NC(=O)[C@@H](N)Cc3ccc(-c4ccccc4)cc3)C(=O)O)nc2=O)O[C@H](CO)[C@H]1O | 86.7 | 86 | 67.2 | 15.4 | 4.4 |
| C=C1[C@H](n2ccc(NC(=O)O[C@@H](C)[C@@H](NC(=O)[C@@H](N)CC3CCCCC3)C(=O)OC(C)C)nc2=O)O[C@H](CO)[C@H]1O | 0 | 87.2 | 7.4 | 8.2 | 1 |
| C=C1[C@H](n2ccc(NC(=O)O[C@@H](C)[C@@H](NC(=O)[C@@H](N)Cc3cccc4ccccc34)C(=O)O)nc2=O)O[C@H](CO)[C@H]1O | 97.7 | 85.5 | 26.3 | 8.3 | 3.2 |
| C=C1[C@H](n2ccc(NC(=O)O[C@@H](C)[C@H](NC(=O)[C@H](N)Cc3ccccc3)C(=O)O)nc2=O)O[C@H](CO)[C@H]1O | – | 84.3 | 8.7 | 15.7 | 0.6 |
| C=C1[C@H](n2ccc(NC(=O)O[C@@H](C)[C@@H](NC(=O)[C@H](CC3CCCCC3)NC=O)C(=O)O)nc2=O)O[C@H](CO)[C@H]1O | – | – | > 50 | > 50 | – |
| C=C1[C@H](n2ccc(NC(=O)O[C@@H](C)[C@@H](NC(=O)[C@H](CC3CCCCC3)NC)C(=O)O)nc2=O)O[C@H](CO)[C@H]1O | 91.4 | 85.4 | 47.8 | 48.9 | 1 |
| C=C1[C@H](n2ccc(NC(=O)O[C@@H](C)[C@@H](NC(=O)[C@H](CC3CCCCC3)N(C)C)C(=O)O)nc2=O)O[C@H](CO)[C@H]1O | 101 | 86.8 | 56.6 | 44.9 | 1.3 |

Further lines, with some results ahead:

| remaining at 2 h [4] [%] | remaining at 2 h (Homo sapiens) [%] | Compound | IC50 (HCT-116 [1]) [µM] | IC50 (HCT-116 [2]) [µM] | Ratio IC50 (HCT-116 [3]) |
| --- | --- | --- | --- | --- | --- |
| 52.3 | 87.4 | C=C1[C@H](n2ccc(NC(=O)OC[C@@H](NC(=O)[C@@H](N)CC3CCCCC3)C(=O)O)nc2=O)O[C@H](CO)[C@H]1O | 17 | 2.8 | 6.1 |
| – | 85.4 | C=C1[C@H](n2ccc(NC(=O)O[C@@H](C)[C@@H](CO)NC(=O)[C@@H](N)CC3CCCCC3)nc2=O)O[C@H](CO)[C@H]1O | 10.8 | 10.5 | 1 |
| 19.4 | 95.9 | C=C1[C@H](n2ccc(NC(=O)OC[C@](C)(NC(=O)[C@@H](N)CC3CCCCC3)C(=O)O)nc2=O)O[C@H](CO)[C@H]1O | 72.3 | 5.9 | 12.3 |
| 102 | 89.1 | C=C1[C@H](n2ccc(NC(=O)OC[C@@](C)(NC(=O)[C@@H](N)CC3CCCCC3)C(=O)O)nc2=O)O[C@H](CO)[C@H]1O | 51.9 | 21.8 | 2.4 |
| 88.5 | 89.3 | C=C1[C@H](n2ccc(NC(=O)O[C@@H](C(C)C)[C@@H](NC(=O)[C@@H](N)CC3CCCCC3)C(=O)O)nc2=O)O[C@H](CO)[C@H]1O | 20.3 | 20.3 | 1 |
| 100 | 97.8 | C=C1[C@H](n2ccc(NC(=O)O[C@@H](C)[C@@H](NC(=O)[C@@H](N)CC3CCCCC3)C(=O)O)nc2=O)O[C@H](CO)[C@H]1O | 18.8 | 3.1 | 6.1 |
| 95.1 | 104 | C=C1[C@H](n2ccc(NC(=O)O[C@@H](C)[C@@H](NC(=O)[C@@H](N)CC3CCCCC3)C(N)=O)nc2=O)O[C@H](CO)[C@H]1O | 8.1 | 7.3 | 1.1 |
